Assay results taken from ChEMBL document CHEMBL1123790, “Stereospecificity of the chloride ion channel: the action of chiral clofibric acid analogues” (J Med Chem, 1987).

Columns and labels:
Rattus norvegicus [1] = species on record: Rattus norvegicus; assay: Number of fibres over number of preparation sampled was determined at a concentration of 230 uM; assay type: functional
Rattus norvegicus [2] = species on record: Rattus norvegicus; assay: Resting membrane potential determined in rat extensor digitorum longus(EDL) muscle fibers at a concentration of 230 uM; assay type: functional
Method in brief: (§1)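 Male Wistar rat (180–220 g) EDL muscles in Ringer's bath at 30 ± 1 °C, pH 7.3–7.4. Two intracellular microelectrodes (current electrode within 100 μm of voltage electrode). Square-wave constant-current pulses applied after holding at -80 mV. Latency = maximum delay to action potential onset; threshold = minimal long-pulse current for one spike; spikes = maximum with strong depolarization. Mean ± SEM; Student's t test.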

Rattus norvegicus [3] = species on record: Rattus norvegicus; assay: Minimal current intensity for a long pulse for a single action potential in rat extensor digitorum longus(EDL) muscle fibers was determined at a concentration of 230 uM; assay type: functional; method in brief: as §1
Rattus norvegicus [4] = species on record: Rattus norvegicus; assay: Maximum number of spikes elicited by strong depolarizing pulses in rat extensor digitorum longus(EDL) muscle fibers was determined at a concentration of 230 uM; assay type: functional; method in brief: as §1
Rattus norvegicus [5] = species on record: Rattus norvegicus; assay: Latency in rat extensor digitorum longus(EDL) muscle fibers was determined at a concentration of 230 uM; assay type: functional; method in brief: as §1
Rattus norvegicus [6] = species on record: Rattus norvegicus; assay: Number of fibres over number of preparation sampled was determined at a concentration of 92 uM; assay type: functional
Rattus norvegicus [7] = species on record: Rattus norvegicus; assay: Latency was determined in rat extensor digitorum longus(EDL) muscle fibers at a concentration of 92 uM; assay type: functional; method in brief: as §1
Rattus norvegicus [8] = species on record: Rattus norvegicus; assay: Concentration required to block 50% chloride conductance in rat extensor digitorum longus(EDL) muscle fibers; assay type: functional, organism-based
Method in brief: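 Male Wistar rats (180–220 g); EDL muscles in bath at 30 ± 1 °C, perfused with Ringer's (normal or Cl⁻-free methyl sulfate) containing compound, pH 7.3–7.4, from 10^-3 g/mL stocks in 1% NaHCO3. Intracellular microelectrode cable analysis; GCl = mean Gm − mean GK. Three or more concentrations (5–230 μM); curves fit to single-site binding by nonlinear least squares, IC50 ± SD.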

Rattus norvegicus [9] = species on record: Rattus norvegicus; assay: Maximum number of spikes elicited by strong depolarizing pulses in rat extensor digitorum longus(EDL) muscle fibers was determined at a concentration of 92 uM; assay type: functional; method in brief: as §1
Rattus norvegicus [10] = species on record: Rattus norvegicus; assay: Minimal current intensity for a long pulse for a single action potential in rat extensor digitorum longus(EDL) muscle fibers was determined at a concentration of 92 uM; assay type: functional; method in brief: as §1
Rattus norvegicus [11] = species on record: Rattus norvegicus; assay: Resting membrane potential determined in rat extensor digitorum longus(EDL) muscle fibers at a concentration of 92 uM; assay type: functional; method in brief: as §1
Rattus norvegicus [12] = species on record: Rattus norvegicus; assay: Maximum number of spikes elicited by strong depolarizing pulses in rat extensor digitorum longus muscle fibers was determined at a concentration of 92 uM; assay type: functional
Method in brief: (§2)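 EDL fibres from male Wistar rats (180–220 g), in Ringer's at 30 ± 1 °C, pH 7.3–7.4, drug diluted from bicarbonate stock. Two intracellular microelectrodes within 100 μm; fibre held at -80 mV by holding current, then square-wave constant-current depolarizing pulses. Read-outs: resting potential, latency to action potential, threshold current (long pulse), maximal spike number; mean ± SEM, fibres/preparations counted; Student's t test.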

Rattus norvegicus [13] = species on record: Rattus norvegicus; assay: Latency in rat extensor digitorum longus(EDL) muscle fibers was determined at a concentration of 92 uM; assay type: functional; method in brief: as §2
Rattus norvegicus [14] = species on record: Rattus norvegicus; assay: Resting membrane potential in rat extensor digitorum longus(EDL) muscle fibers was determined at a concentration of 92 uM; assay type: functional; method in brief: as §2
Rattus norvegicus [15] = species on record: Rattus norvegicus; assay: Resting membrane potential in rat extensor digitorum longus(EDL) muscle fibers was determined at a concentration of 230 uM; assay type: functional; method in brief: as §2
Rattus norvegicus [16] = species on record: Rattus norvegicus; assay: Minimal current intensity for a long pulse for a single action potential in rat extensor digitorum longus(EDL) muscle fibers was determined at a concentration of 20 uM; assay type: functional; method in brief: as §2
Rattus norvegicus [17] = species on record: Rattus norvegicus; assay: Maximum number of spikes elicited by strong depolarizing pulses in rat extensor digitorum longus(EDL) muscle fibers was determined at a concentration of 20 uM; assay type: functional; method in brief: as §2
Rattus norvegicus [18] = species on record: Rattus norvegicus; assay: Resting membrane potential determined in rat extensor digitorum longus(EDL) muscle fibers at a concentration of 20 uM; assay type: functional; method in brief: as §1
Rattus norvegicus [19] = species on record: Rattus norvegicus; assay: Number of fibres over number of preparation sampled was determined at a concentration of 20 uM; assay type: functional; method in brief: as §2
Rattus norvegicus [20] = species on record: Rattus norvegicus; assay: Latency in rat extensor digitorum longus(EDL) muscle fibers was determined at a concentration of 20 uM; assay type: functional; method in brief: as §1
Rattus norvegicus [21] = assay: Concentration to block chloride membrane conductance (G Cl) in rat extensor digitorum longus (EDL) muscle fibers (in vivo and in vitro); assay type: functional, organism-based
Method in brief: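 Male Wistar rats 180–220 g; EDL muscles in bath at 30 ± 1 °C, perfused with Ringer's (normal or Cl⁻-free methyl sulfate), pH 7.3–7.4; compounds from 10^-3 g/mL stock in 1% NaHCO3, tested 5–230 μM. Intracellular microelectrode cable analysis; GCl = mean Gm minus mean GK; ≥3 concentrations; single-site binding fit by nonlinear least squares gives IC50 ± SD.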

Rattus norvegicus [22] = species on record: Rattus norvegicus; assay: Maximum number of spikes elicited by strong depolarizing pulses in rat extensor digitorum longus muscle fibers was determined at a concentration of 20 uM; assay type: functional; method in brief: as §1
Rattus norvegicus [23] = species on record: Rattus norvegicus; assay: Minimal current intensity for a long pulse for a single action potential in rat extensor digitorum longus muscle fibers was determined at a concentration of 20 uM; assay type: functional; method in brief: as §1
Rattus norvegicus [24] = species on record: Rattus norvegicus; assay: Number of fibres over number of preparation sampled was determined at a concentration of; assay type: functional

With `C[C@@H](Oc1ccc(Cl)cc1)C(=O)O` the Fibers/preparations (Rattus norvegicus [1]) was 8, the Resting potential (Rattus norvegicus [2]) was 73 -mV and the Threshold current (Rattus norvegicus [3]) was 90 nA. For the same compound, the No. of spikes (Rattus norvegicus [4]) was 6.5 and the Latency (Rattus norvegicus [5]) was 6.2 ms.

Compound `CC(Oc1ccc(Cl)cc1)C(=O)O` (racemic) has a Fibers/preparations (Rattus norvegicus [6]) of 18, a Latency (Rattus norvegicus [7]) of 24.3 ms and an IC50 (Rattus norvegicus [8]) of 81 µM. For the same compound, the No. of spikes (Rattus norvegicus [9]) was 12.5, the Threshold current (Rattus norvegicus [10]) was 79.1 nA and the Resting potential (Rattus norvegicus [11]) was 74 -mV.

`CCC(Oc1ccc(Cl)cc1)C(=O)O` (racemic) was tested, and the Fibers/preparations (Rattus norvegicus [6]) was 12, the No. of spikes (Rattus norvegicus [12]) was <15.6 and the Latency (Rattus norvegicus [13]) was <18.3 ms. For the same compound, the Resting potential (Rattus norvegicus [14]) was < 65 -mV, the IC50 (Rattus norvegicus [8]) was 44 µM and the Threshold current (Rattus norvegicus [10]) was 67.3 nA.

In the case of `CC[C@@H](Oc1ccc(Cl)cc1)C(=O)O`, the Resting potential (Rattus norvegicus [15]) is reported as 70 -mV, the Fibers/preparations (Rattus norvegicus [1]) is reported as 13 and the Threshold current (Rattus norvegicus [3]) is reported as 121 nA. It also gave a No. of spikes (Rattus norvegicus [4]) of 6.5 and a Latency (Rattus norvegicus [5]) of 5.2 ms.

For `CC[C@H](Oc1ccc(Cl)cc1)C(=O)O`, the Threshold current (Rattus norvegicus [16]) was 65 nA, the IC50 (Rattus norvegicus [8]) was 10.3 µM and the No. of spikes (Rattus norvegicus [17]) was <15. The Resting potential (Rattus norvegicus [18]) was 68 -mV, the Fibers/preparations (Rattus norvegicus [19]) was 8 and the Latency (Rattus norvegicus [20]) was <30.2 ms.

In the case of `CC(C)(Oc1ccc(Cl)cc1)C(=O)O` [CLOFIBRIC ACID], the IC50 (Rattus norvegicus [21]) is reported as 205 µM.

For `C[C@H](Oc1ccc(Cl)cc1)C(=O)O`, the IC50 (Rattus norvegicus [8]) was 12 µM, the No. of spikes (Rattus norvegicus [22]) was <18 and the Resting potential (Rattus norvegicus [18]) was 70 -mV. For the same compound, the Latency (Rattus norvegicus [20]) was <45.5 ms, the Threshold current (Rattus norvegicus [23]) was <65 nA and the Fibers/preparations (Rattus norvegicus [24]) was 15.
